Source: ChEMBL document CHEMBL1128400, “Synthesis of some 2-aryl-1,2,4-triazolo[1,5-c][1,3]benzoxazin-5-ones as tools to define the essential pharmacophoric descriptors of a benzodiazepine receptor ligand” (J Med Chem, 1995)

How the values were obtained:
[1] = molecular target: T1, GABA-A receptor; anion channel (Bos taurus) (UniProt P10063+P08220+P20237+P08219+P10064+P22300); experiment: inhibition of [3H]flunitrazepam binding to GABA-A benzodiazepine receptor of bovine brain membranes; format: cell membranes; details: concentration not given here
[2] = Binding affinity at bovine Benzodiazepine receptor by [3H]flunitrazepam displacement.
Method in brief: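 [3H]flunitrazepam displacement; IC50 from log-probit plots, converted to Ki. Run for compounds giving enough inhibition in a 10 μM screen.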

[3] = molecular target: T1, GABA-A receptor; anion channel (Bos taurus); experiment: GABA ratio (where GABA ratio = IC50 (compound) / IC50 (compound + 10 uM GABA)).; format: protein-complex assay
Method in brief: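 Ratio of IC50 for [3H]flunitrazepam displacement measured without GABA to IC50 measured with 10 μM GABA. Used as a rough in vitro gauge of intrinsic activity. Five independent experiments.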

[4] = molecular target: T1, GABA-A receptor; anion channel (Bos taurus); experiment: Percentage inhibition of [3H]flunitrazepam binding to GABA-A benzodiazepine receptor of bovine brain membranes; format: cell membranes; details: concentration not given here
Method in brief: (§1)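 Percent inhibition of [3H]flunitrazepam binding, with test compound at 10 μM. Ethanol used as solvent in one case.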

[5] = molecular target: T1, GABA-A receptor; anion channel (Bos taurus); experiment: Inhibition of [3H]flunitrazepam binding to GABA-A benzodiazepine receptor of bovine brain membranes at 10e-5 M; format: cell membranes; method in brief: as §1

Row | Compound | inhibition [1] [%] | Ki [2] [µM] | GR [3] | inhibition [4] [%] | inhibition [5] [%]
1 | O=c1oc2cc(Cl)ccc2c2nc(-c3ccccc3F)nn12 | 47 | – | – | – | –
2 | O=c1oc2ccc(Cl)cc2c2nc(-c3ccco3)nn12 | – | 0.0623 | 0.9 | – | –
3 | O=c1oc2ccccc2c2nc(-c3ccccc3)nn12 | – | 0.132 | 0.98 | – | –
4 | O=c1oc2ccc(Cl)cc2c2nc(-c3cccs3)nn12 | – | 0.1 | 0.8 | – | –
5 | COc1ccc(-c2nc3c4cc(Cl)ccc4oc(=O)n3n2)cc1 | – | 0.0728 | 0.5 | – | –
6 | O=c1oc2ccccc2c2nc(-c3ccc(Cl)cc3)nn12 | – | – | – | 0 | –
7 | O=c1oc2ccc(Cl)cc2c2nc(-c3ccccc3)nn12 | – | 0.568 | 0.78 | – | –
8 | COc1ccc(-c2nc3c4ccccc4oc(=O)n3n2)cc1 | – | 0.3 | 1.31 | – | –
9 | O=c1oc2ccccc2c2nc(-c3cccs3)nn12 | – | 0.0321 | 0.98 | – | –
10 | O=c1oc2ccccc2c2nc(-c3ccco3)nn12 | – | 0.0279 | 0.84 | – | –
11 | O=c1oc2ccc(Cl)cc2c2nc(-c3cccc(F)c3F)nn12 | – | 0.0118 | 1.11 | – | –

More lines, now with the values ahead:

Row | inhibition [1] [%] | Ki [2] [µM] | GR [3] | inhibition [4] [%] | inhibition [5] [%] | Compound
12 | – | 0.0422 | 0.76 | – | – | O=c1oc2ccc(Cl)cc2c2nc(-c3c(F)cccc3F)nn12
13 | – | 0.0052 | 0.9 | – | – | O=c1oc2ccc(Cl)cc2c2nc(-c3ccccc3F)nn12
14 | – | – | – | – | 45 | COc1ccc2c(c1)oc(=O)n1nc(-c3ccccc3F)nc21
15 | 3 | – | – | – | – | O=c1oc2ccc(Cl)cc2c2nc(-c3ccc(Cl)cc3)nn12
16 | – | 0.0448 | 0.84 | – | – | Cc1ccc2oc(=O)n3nc(-c4ccccc4F)nc3c2c1
17 | – | 0.0437 | 1.13 | – | – | COc1ccc2oc(=O)n3nc(-c4ccccc4F)nc3c2c1
18 | – | 0.0153 | 0.95 | – | – | O=c1oc2ccccc2c2nc(-c3ccccc3F)nn12
19 | – | 0.105 | 0.8 | – | – | O=c1oc2ccc(Cl)cc2c2nc(-c3ccoc3)nn12
20 | – | 0.211 | 1.02 | – | – | O=c1oc2ccc(Cl)cc2c2nc(-c3ccsc3)nn12
21 | – | 0.12 | 0.81 | – | – | CCOC(=O)c1nc2c3ccccc3oc(=O)n2n1
22 | – | 0.125 | 1.2 | – | – | CCOC(=O)c1nc2c3cc(Cl)ccc3oc(=O)n2n1
